Experiments:
[1] = test system: human breast and pancreatic cancer cell lines; assay: MTS proliferation assays, statements over the cell line panel; type: cell-based; conditions: for antiproliferative activity (in words): MCF-7, MDA-MB-231, AsPC1, Panc-1, MTS assays
[2] = test system: MDA-MB-231 breast cancer cells; assay: Cellular morphological changes under light microscopy; type: cell-based, human; conditions: MDA-MB-231, 48 h, 1 μM, 5 μM and 10 μM
[3] = test system: caspase-3; assay: Western blot of cleaved caspase-3 in MDA-MB-231 cells; type: cell-based, human; conditions: MDA-MB-231, Western blot
Summary of the method: (§1)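 Protein expression in MDA-MB-231 cells was analysed by Western blot after treatment with test compound. Band intensities were quantified by densitometry over three independent experiments, with significance marked at p < 0.05 and p < 0.01.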

[4] = test system: MDA-MB-231 breast cancer cells; assay: Annexin V-based flow cytometry apoptosis measurement; type: cell-based, human; conditions: MDA-MB-231, dose-dependent
[5] = test system: cyclin D1; assay: Western blot of cyclin D1 in MDA-MB-231 cells; type: cell-based, human; conditions: MDA-MB-231, Western blot
Summary of the method: as §1

[6] = test system: MDA-MB-231 xenograft tumors; assay: MDA-MB-231 xenograft tumor growth model; type: in vivo, mice
[7] = Signs of toxicity in mice; type: in vivo; conditions: 75 mg/kg
[8] = test system: STAT3; assay: Western blot of total and phosphorylated STAT3 in MDA-MB-231 cells; type: cell-based, human; conditions: MDA-MB-231, 24 h
Summary of the method: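 MDA-MB-231 cells were treated with different doses of test compound for 24 h, then probed by Western blot for total STAT3 and Tyr-705 phospho-STAT3. Bands were quantified by densitometry over three independent experiments, with significance at p < 0.05 and p < 0.01.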

[9] = test system: STAT3 promoter activity; assay: STAT3 dual luciferase reporter assay; type: cell-based, human; conditions: 24 h pre-treatment
Summary of the method: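 MDA-MB-231 cells were transiently transfected with the pSTAT3-Luc reporter vector and pretreated with test compound at different concentrations for 24 h. STAT3 promoter activity was then read by luciferase.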

## CC(=O)Nc1ccc(NC(=O)c2cc(Cl)ccc2OC2CCNCC2)c(Cl)c1 [Compound 20]
[1]
  antiproliferative activity (in words): significant loss of the antiproliferative activity

## O=C(Nc1ccc([N+](=O)[O-])cc1Cl)c1cc(Cl)ccc1OC1CCNCC1 [Compound 10]
[2]
  cell proliferation and apoptosis with cellular morphological changes: significantly inhibited cell proliferation and induced apoptosis

## CS(=O)(=O)Nc1ccc(NC(=O)c2cc(Cl)ccc2OC2CCNCC2)c(Cl)c1 [Compound 19]
[1]
  antiproliferative activity (in words): significant loss of the antiproliferative activity

## O=C(Nc1ccc([N+](=O)[O-])cc1Cl)c1cc(Cl)ccc1OCCF [Compound 3]
[1]
  antiproliferative activity (in words): no significant effects

## NCCOc1ccc(Cl)cc1C(=O)Nc1ccc([N+](=O)[O-])cc1Cl [Compound 11]
[3]
  cleaved caspase-3: induced
[4]
  apoptosis (annexin V, flow cytometry): activated apoptosis
[5]
  cyclin D1: downregulated
[6]; 7.5 mg/kg i.p., compared with 12.5 mg/kg niclosamide
  inhibition of xenograft tumor growth, i.p.: better effect in inhibiting tumor growth
[6]; 25 mg/kg p.o., more efficacious than niclosamide at 75 mg/kg
  growth of xenograft tumors, oral administration: significantly reduced
[6]; nude mice bearing MDA-MB-231 xenografts
  xenograft tumor growth in vivo (both i.p. & p.o.): significantly suppressed
[2]
  cell proliferation and apoptosis with cellular morphological changes: significantly inhibited cell proliferation and induced apoptosis
[7]
  signs of toxicity: did not show significant signs of toxicity
[8]
  phosphorylated STAT3 (p-STAT3) at Tyr-705: suppressed
  total STAT3 level: reduced
[9]; 10 μM, MDA-MB-231, compared with control
  decrease of STAT3 promoter activity: approximately 32%

## O=C(Nc1ccc([N+](=O)[O-])cc1Cl)c1cc(Cl)ccc1O [Compound 1, niclosamide, reference compound]
[4]
  apoptosis (annexin V, flow cytometry): activated apoptosis
[2]
  cell proliferation and apoptosis with cellular morphological changes: significantly inhibited cell proliferation and induced apoptosis
[8]
  phosphorylated STAT3 (p-STAT3) at Tyr-705: suppressed
  total STAT3 level: reduced
[9]; 20 μM, MDA-MB-231
  STAT3 promoter activity (in words): suppressed

## CN1CCC(Oc2ccc(Cl)cc2C(=O)Nc2ccc([N+](=O)[O-])cc2Cl)CC1 [Compound 4]
[1]; vs analogue 10
  fold loss of antiproliferative activity in comparison with analogue 10: 10 fold
